Measured values taken from ChEMBL document CHEMBL5096213 (Bioorg Med Chem, 2022).
≈ marks a conversion by molar mass, not a printed value.

Test system: Mycobacterium tuberculosis variant bovis
Assay: Potency index, ratio of pyrazinoic-acid MIC50 to test compound MIC50 for antimycobacterial activity against Mycobacterium bovis BCG Pasteur ATCC35734 assessed as inhibition of bacterial growth incubated for 5 days by broth microdilution method
Type: functional
Conditions: time 5 day

Compound	Ratio
CC(C)CNc1cnc(C(=O)[O-])cn1.[Na+]	2.5
CC(C)CNc1cncc(C(=O)[O-])n1.[Na+]	2.5
CCNc1nccnc1C(=O)[O-].[Na+]	2.5
CCC(=O)Nc1cncc(C(=O)O)n1	5
CCNc1cnc(C(=O)[O-])cn1.[Na+]	2.5
CC(C)CNc1nccnc1C(=O)[O-].[Na+]	2.5
CCNc1cncc(C(=O)[O-])n1.[Na+]	2.5

Test system: Mycobacterium tuberculosis variant bovis
Assay: Antimycobacterial activity against Mycobacterium bovis BCG Pasteur ATCC35734 assessed as inhibition of bacterial growth incubated for 5 days by broth microdilution method
Type: functional
Conditions: BCG Pasteur ATCC35734, 120 h, time 5 day
Method in brief: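 M. bovis BCG Pasteur grown to mid-log (OD600 0.4–0.6), seeded at OD600 0.05 into 2-fold serial compound dilutions in complete Middlebrook 7H9, neutral pH. Incubation 5 days, 37 °C, shaking 90 rpm, humidified. […] At least two experiments, means reported.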

Compound	MIC50 [µM]
Cc1cnc(C(=O)O)cn1	3200 (≈ 442 µg/mL)
O=C(O)c1cnc(Cl)cn1	1700 (≈ 270 µg/mL)
O=C(O)c1cnc2ccccc2n1	700 (≈ 122 µg/mL)
NC(=S)c1cnccn1	2700 (≈ 376 µg/mL)
O=C(O)c1cncnc1	> 5000
CC(=O)c1cnccn1	> 5000
O=C(O)c1ccnnc1	> 4000
O=C(O)c1cccnn1	> 5000
CCCC(=O)Nc1cnc(C(=O)O)c(N)n1	> 4000
CCCNc1cnc(C(=O)O)cn1	1400 (≈ 254 µg/mL)
O=C(O)c1cnc(O)cn1	> 3000
O=C(O)c1nccnc1N1CCSCC1	> 5000
CC(C)(C)Nc1nccnc1C(=O)O	400 (≈ 78.1 µg/mL)
O=C(O)c1nccnc1Br	> 4000
CCCNc1nccnc1C(=O)O	200 (≈ 36.2 µg/mL)
CC(C)CNc1cnc(C(=O)[O-])cn1.[Na+]	400
CC(C)Nc1nccnc1C(=O)O	20 (≈ 3.62 µg/mL)
O=C(O)c1nccnc1Nc1ccccc1	400 (≈ 86.1 µg/mL)
CC(=O)Nc1cnc(C(=O)O)c(N)n1	> 4000
Cc1nccnc1C(=O)O	3500 (≈ 483 µg/mL)
CCCCNc1nccnc1C(=O)O	600 (≈ 117 µg/mL)
CC(C)CN(C)c1cnc(C(=O)O)c(N)n1	700 (≈ 157 µg/mL)
CCN(CC)c1nccnc1C(=O)O	3600 (≈ 703 µg/mL)
COc1nccnc1C(=O)O	2700 (≈ 416 µg/mL)
CCC(=O)Nc1cnc(C(=O)O)cn1	3500 (≈ 683 µg/mL)
CNc1nccnc1C(=O)O	700 (≈ 107 µg/mL)

Compound	MIC50 [µM]
O=C(O)c1cnc(NC2CCC2)cn1	> 2500
CCCCN(C)c1nccnc1C(=O)O	2300 (≈ 481 µg/mL)
O=C(O)c1nccnc1-c1ccccc1	1500 (≈ 300 µg/mL)
NS(=O)(=O)c1cnccn1	> 4000
CCCCN(C)c1cnc(C(=O)O)c(N)n1	200 (≈ 44.9 µg/mL)
CC(C)CNc1cncc(C(=O)[O-])n1.[Na+]	> 2500
Cc1cccc(-c2nccnc2C(=O)O)c1	800 (≈ 171 µg/mL)
O=C(O)c1nccnc1N1CCCCC1	> 2500
Cc1ccccc1-c1nccnc1C(=O)O	> 5000
CCNc1nccnc1C(=O)[O-].[Na+]	400
CCC(=O)Nc1cncc(C(=O)O)n1	200 (≈ 39 µg/mL)
O=C(O)c1nccnc1NCc1ccccc1	200 (≈ 45.8 µg/mL)
CC(C)C(=O)Nc1cnc(C(=O)O)c(N)n1	> 4000
O=C(O)c1nccnc1Cl	1800 (≈ 285 µg/mL)
O=C(O)c1ncccn1	> 4000
CC(C)Nc1cnc(C(=O)O)c(N)n1	1200 (≈ 235 µg/mL)
O=C(O)c1cncc(-c2ccccc2)n1	1700 (≈ 340 µg/mL)
c1cnc(-c2nnn[nH]2)cn1	> 4000
CCNc1cnc(C(=O)[O-])cn1.[Na+]	1800
CC(C)CN(C)c1nccnc1C(=O)O	3500 (≈ 732 µg/mL)
Nc1cnc(C(=O)O)cn1	800 (≈ 111 µg/mL)
CN(Cc1ccccc1)c1nccnc1C(=O)O	700 (≈ 170 µg/mL)
COc1cnc(C(=O)O)cn1	3500 (≈ 539 µg/mL)
O=C(O)c1cnc(Br)cn1	2500 (≈ 507 µg/mL)
O=C(O)c1nccnc1N1CCC2(CC1)CC2	> 2500
O=C(O)c1nccnc1N1CCOCC1	> 5000

Compound	MIC50 [µM]
O=C(O)c1cncc(O)n1	> 2400
O=C(O)c1cncc(Br)n1	3000 (≈ 609 µg/mL)
Nc1cncc(C(=O)O)n1	2600 (≈ 362 µg/mL)
O=C(O)c1nccnc1NC1CCCC1	400 (≈ 82.9 µg/mL)
O=C(O)c1ccncn1	2000 (≈ 248 µg/mL)
CC(C)CNc1nccnc1C(=O)[O-].[Na+]	200
O=C(O)c1cncc(Cl)n1	1000 (≈ 159 µg/mL)
CCNc1cncc(C(=O)[O-])n1.[Na+]	> 2500
CCC(=O)Nc1nccnc1C(=O)O	1500 (≈ 293 µg/mL)
O=C(O)c1nccnc1NC1CCC1	400 (≈ 77.3 µg/mL)
O=C(O)c1cncc(NC2CCC2)n1	> 2500
CC(=O)NS(=O)(=O)c1cnccn1	> 4000
Nc1nccnc1C(=O)O	800 (≈ 111 µg/mL)
Cc1ccc(-c2nccnc2C(=O)O)cc1	1000 (≈ 214 µg/mL)
O=C(O)c1cnc(-c2ccccc2)cn1	> 4000
O=C(O)c1nccnc1O	> 4000
COc1cncc(C(=O)O)n1	2000 (≈ 308 µg/mL)
Cc1cncc(C(=O)O)n1	2400 (≈ 332 µg/mL)
O=C(O)c1nccnc1N1CCCC1	4700 (≈ 908 µg/mL)
O=C(O)c1ccccn1 [2-PICOLINIC ACID]	700 (≈ 86.2 µg/mL)
O=C(O)c1ccccc1 [BENZOIC ACID]	2200 (≈ 269 µg/mL)
O=C(O)c1ccncc1 [ISONICOTINIC ACID]	2700 (≈ 332 µg/mL)
O=C(O)c1cccnc1 [NIACIN]	900 (≈ 111 µg/mL)
O=C(O)c1cnccn1 [PYRAZINOIC ACID]	1000 (≈ 124 µg/mL)
